Reference: ChEMBL document CHEMBL1154727, “Cytotoxic activity of 3-(5-phenyl-3H-[1,2,4]dithiazol-3-yl)chromen-4-ones and 4-oxo-4H-chromene-3-carbothioic acid N-phenylamides” (Eur J Med Chem, 2010)

Tests used:
[1] = system: COLO 205; test: Growth inhibition of human COLO205 cells at 100 uM after 48 hrs by sulforhodamine B assay; type: functional; conditions: COLO 205, 48 h, read-out: GI
In short: (§1)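 Cells kept in RPMI-1640 with 10% FBS, penicillin and streptomycin; trypan blue viability check beforehand. Seeded at 1 × 10^4 cells/well, 24 h at 37 °C, 5% CO2, then treated in quadruplicate for 48 h. Compounds diluted in medium with 50 µg/ml gentamycin; single test level 100 µM. TCA fixation at 4 °C for 1 h, SRB stain, Tris pH 10.5 solubilization, OD 540 nm. IC50 taken as the mean from dose-response curves.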

[2] = system: PC-3; test: Growth inhibition of human PC3 cells at 100 uM after 48 hrs by sulforhodamine B assay; type: functional; conditions: PC-3, 48 h, read-out: GI; in short: as §1
[3] = system: A549; test: Growth inhibition of human A549 cells at 100 uM after 48 hrs by sulforhodamine B assay; type: functional; conditions: A549, 48 h, read-out: GI; in short: as §1
[4] = system: HEp-2; test: Growth inhibition of human Hep2 cells at 100 uM after 48 hrs by sulforhodamine B assay; type: functional; conditions: HEp-2, 48 h, read-out: GI; in short: as §1
[5] = system: IMR-32; test: Growth inhibition of human IMR32 cells at 100 uM after 48 hrs by sulforhodamine B assay; type: functional; conditions: IMR-32, 48 h, read-out: GI; in short: as §1
[6] = system: COLO 205; test: Growth inhibition of human COLO205 cells after 48 hrs by sulforhodamine B assay; type: functional, cell-based; conditions: COLO 205, 48 h; in short: as §1
[7] = system: PC-3; test: Growth inhibition of human PC3 cells after 48 hrs by sulforhodamine B assay; type: functional, cell-based; conditions: PC-3, 48 h; in short: as §1
[8] = system: A549; test: Growth inhibition of human A549 cells after 48 hrs by sulforhodamine B assay; type: functional, cell-based; conditions: A549, 48 h; in short: as §1
[9] = system: HEp-2; test: Growth inhibition of human Hep2 cells after 48 hrs by sulforhodamine B assay; type: functional, cell-based; conditions: HEp-2, 48 h; in short: as §1
[10] = system: IMR-32; test: Growth inhibition of human IMR32 cells after 48 hrs by sulforhodamine B assay; type: functional, cell-based; conditions: IMR-32, 48 h; in short: as §1
[11] = system: OVCAR-5 (human); test: Growth inhibition of human OVCAR-5 cells after 48 hrs by sulforhodamine B assay; conditions: OVCAR-5, 48 h
[12] = system: OVCAR-5 (human); test: Growth inhibition of human OVCAR-5 cells at 100 uM after 48 hrs by sulforhodamine B assay; conditions: OVCAR-5, 48 h, read-out: GI
[13] = system: A549; test: Growth inhibition of human A549 cells at 1 uM after 48 hrs by sulforhodamine B assay; type: functional; conditions: A549, 48 h, read-out: GI
In short: (§2)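 Cells grown in RPMI-1640 with 10% FBS and antibiotics, plated at 1 × 10^4 cells/well for 24 h at 37 °C, 5% CO2. Agents diluted in gentamycin-containing medium, then added in quadruplicate for 48 h. Cells fixed with cold TCA at 4 °C for 1 h, stained with 0.4% SRB, and dye dissolved in 10 mM Tris pH 10.5; absorbance read at 540 nm.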

[14] = system: HEp-2; test: Growth inhibition of human Hep2 cells at 1 uM after 48 hrs by sulforhodamine B assay; type: functional; conditions: HEp-2, 48 h, read-out: GI; in short: as §2
[15] = system: IMR-32; test: Growth inhibition of human IMR32 cells at 1 uM after 48 hrs by sulforhodamine B assay; type: functional; conditions: IMR-32, 48 h, read-out: GI; in short: as §2
[16] = system: COLO 205; test: Growth inhibition of human COLO205 cells at 20 uM after 48 hrs by sulforhodamine B assay; type: functional; conditions: COLO 205, 48 h, read-out: GI
In short: (§3)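 Cells kept in RPMI-1640 with 10% FBS, penicillin and streptomycin; viability checked by trypan blue before use. Seeded at 1 × 10^4 cells/well, 24 h at 37 °C in 5% CO2, then compound (diluted in medium with gentamycin) added in quadruplicate for 48 h. Cells fixed with cold 50% TCA at 4 °C for 1 h, stained with 0.4% SRB, dye dissolved in 10 mM Tris pH 10.5, OD read at 540 nm.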

[17] = system: PC-3; test: Growth inhibition of human PC3 cells at 20 uM after 48 hrs by sulforhodamine B assay; type: functional; conditions: PC-3, 48 h, read-out: GI; in short: as §3
[18] = system: OVCAR-3; test: Growth inhibition of human OVCAR-3 cells at 20 uM after 48 hrs by sulforhodamine B assay; type: functional; conditions: OVCAR-3, 48 h, read-out: GI; in short: as §3
[19] = system: COLO 205; test: Growth inhibition of human COLO205 cells at 10 uM after 48 hrs by sulforhodamine B assay; type: functional; conditions: COLO 205, 48 h, read-out: GI; in short: as §2
[20] = system: PC-3; test: Growth inhibition of human PC3 cells at 10 uM after 48 hrs by sulforhodamine B assay; type: functional; conditions: PC-3, 48 h, read-out: GI; in short: as §2
[21] = system: OVCAR-5 (human); test: Growth inhibition of human OVCAR-5 cells at 10 uM after 48 hrs by sulforhodamine B assay; conditions: OVCAR-5, 48 h, read-out: GI
[22] = system: A549; test: Growth inhibition of human A549 cells at 10 uM after 48 hrs by sulforhodamine B assay; type: functional; conditions: A549, 48 h, read-out: GI; in short: as §2
[23] = system: HEp-2; test: Growth inhibition of human Hep2 cells at 10 uM after 48 hrs by sulforhodamine B assay; type: functional; conditions: HEp-2, 48 h, read-out: GI; in short: as §2
[24] = system: IMR-32; test: Growth inhibition of human IMR32 cells at 10 uM after 48 hrs by sulforhodamine B assay; type: functional; conditions: IMR-32, 48 h, read-out: GI; in short: as §2

| SMILES | inhibition of growth at 100 µM [1] [%] | inhibition of growth at 100 µM [2] [%] | inhibition of growth at 100 µM [3] [%] | inhibition of growth at 100 µM [4] [%] | inhibition of growth at 100 µM [5] [%] | IC50 [6] [µM] | IC50 [7] [µM] | IC50 [8] [µM] | IC50 [9] [µM] | IC50 [10] [µM] | IC50 [11] [µM] | inhibition of growth at 100 µM [12] [%] | other results |
| --- | --- | --- | --- | --- | --- | --- | --- | --- | --- | --- | --- | --- | --- |
| O=c1c(C2N=C(c3ccccc3)SS2)coc2ccccc12 (stereo not given) | 18 | 23 | 42 | 48 | 82 | > 100 | > 100 | > 100 | > 100 | 16.5 | > 100 | 11 | – |
| O=c1c(C(=S)Nc2ccccc2)coc2cc(Cl)c(Cl)cc12 | 16 | 16 | 3 | 4 | 18 | > 100 | 95.4 | 71.2 | > 100 | 89.9 | > 100 | 2 | – |
| Cc1ccc2occ(C3N=C(c4ccccc4)SS3)c(=O)c2c1 (stereo not given) | 32 | 40 | 67 | 43 | 53 | > 100 | > 100 | 66.5 | > 100 | 70.7 | 93.7 | 54 | – |
| O=c1c(C2N=C(c3ccccc3)SS2)coc2ccc(F)cc12 (stereo not given) | 37 | 32 | 55 | 51 | 75 | > 100 | > 100 | 91.1 | 98.6 | 14.6 | > 100 | 27 | – |
| O=c1c(C2N=C(c3ccccc3)SS2)coc2cc(Cl)c(F)cc12 (stereo not given) | 45 | 76 | 57 | 52 | 80 | > 100 | 56.9 | 93.5 | 97.6 | 56.8 | 61.7 | 75 | – |
| O=c1c(C(=S)Nc2ccccc2)coc2ccccc12 | 71 | 63 | 79 | 32 | 53 | 72.6 | 60.6 | 52.8 | > 100 | 95.8 | 86.4 | 58 | – |
| O=c1c(C(=S)Nc2ccccc2)coc2ccc(F)cc12 | 26 | 45 | 70 | 32 | 59 | > 100 | > 100 | 71.9 | > 100 | 89.8 | > 100 | 49 | – |
| O=c1c(C(=S)Nc2ccccc2)coc2cc(Cl)ccc12 | 38 | 55 | 66 | 41 | 56 | > 100 | 90.8 | 63.6 | > 100 | 92.7 | > 100 | 47 | – |
| O=c1c(C2N=C(c3ccccc3)SS2)coc2ccc(Cl)cc12 (stereo not given) | 12 | 62 | 73 | 69 | 92 | > 100 | 52.7 | 71.3 | 74.9 | 10 | 66.5 | 71 | – |
| O=c1c(C2N=C(c3ccccc3)SS2)coc2cc(Cl)c(Cl)cc12 (stereo not given) | 50 | 70 | 52 | 51 | 77 | > 100 | 60 | 95 | 98 | 58 | 65.2 | 68 | – |
| O=c1c(C2N=C(c3ccccc3)SS2)coc2cc(Cl)ccc12 (stereo not given) | 57 | 81 | 76 | 31 | 53 | 76.7 | 38.4 | 57.5 | > 100 | 95.1 | 10.5 | 91 | – |
| COc1cccc2c1C(=O)c1c(O)c3c(c(O)c1C2=O)C[C@@](O)(C(=O)CO)C[C@@H]3O[C@H]1C[C@H](N)[C@H](O)[C@H](C)O1 [DOXORUBICIN] | – | – | – | – | – | – | – | – | – | 1.7 | – | – | inhibition of growth at 1 µM [13]: 93%; inhibition of growth at 1 µM [14]: 57%; inhibition of growth at 1 µM [15]: 55% |
| O=c1[nH]cc(F)c(=O)[nH]1 [FLUOROURACIL] | – | – | – | – | – | 21 | – | – | – | – | – | – | inhibition of growth at 20 µM [16]: 12%; inhibition of growth at 20 µM [17]: 20%; inhibition of growth at 20 µM [18]: 26% |
| CO[C@@]12[C@H](COC(N)=O)C3=C(C(=O)C(C)=C(N)C3=O)N1C[C@@H]1N[C@@H]12 [MITOMYCIN] | – | – | – | – | – | – | 1.5 | – | 1.5 | – | – | – | inhibition of growth at 10 µM [19]: 44%; inhibition of growth at 10 µM [20]: 41%; inhibition of growth at 10 µM [21]: 65% |
| CC(=O)O[C@H]1C(=O)[C@@]2(C)[C@H]([C@H](OC(=O)c3ccccc3)[C@]3(O)C[C@H](OC(=O)[C@H](O)[C@@H](NC(=O)c4ccccc4)c4ccccc4)C(C)=C1C3(C)C)[C@]1(OC(C)=O)CO[C@@H]1C[C@@H]2O [PACLITAXEL] | – | – | – | – | – | – | – | 2.7 | – | – | 2.7 | – | inhibition of growth at 10 µM [22]: 67%; inhibition of growth at 10 µM [23]: 55%; inhibition of growth at 10 µM [24]: 45% |
